MrgX1 allo act: positive allosteric modulators of MrgX1, primary screen, HEK293 cells, Fluo-4 calcium flux | Mas-related G-protein coupled receptor member X1 (Homo sapiens), Q96LB2 | FDSS; active compounds read high | B-score at 10 µM | hit rate 0.63% among 310,000 | AID 588675, 2011;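 active means plate-corrected calcium response at least 3 library SD above typical, normal starting fluorescence, not activating the receptor alone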;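 further: compound read alongside a low EC10 to EC30 dose of BAM8-22 agonist; peak minus trough fluorescence over baseline measured at the second addition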
Target sequence (Q96LB2 whole entry, looked up): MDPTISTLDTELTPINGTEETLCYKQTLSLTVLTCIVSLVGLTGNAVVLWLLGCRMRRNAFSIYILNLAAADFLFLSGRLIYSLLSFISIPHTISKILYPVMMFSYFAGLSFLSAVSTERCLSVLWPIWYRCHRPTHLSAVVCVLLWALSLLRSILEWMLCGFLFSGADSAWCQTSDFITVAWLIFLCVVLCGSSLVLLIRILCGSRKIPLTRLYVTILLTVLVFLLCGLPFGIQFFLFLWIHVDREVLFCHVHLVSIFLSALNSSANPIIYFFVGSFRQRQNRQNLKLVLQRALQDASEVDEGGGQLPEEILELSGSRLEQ
MrgX1 agonist: agonists of human MrgX1 receptor, primary screen, HEK293 cells, Fluo-4 calcium flux; Mas-related G-protein coupled receptor member X1 (Homo sapiens), Q96LB2; Fluo-4 calcium fluorescence, agonist mode; active compounds read high; B-score at 10 µM; hit rate 0.44% among 310,000;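 active means calcium response B-score plate-corrected fluorescence ratio at least 3 library SD, with starting fluorescence B-score inside 5 SD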
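times = overnight plating, then 30 min 37 °C plus 30 min room-temperature dye loading | assay system = stable human MrgX1 HEK293 cell line | input = fifteen thousand cells per well | signal = kinetic calcium dye fluorescence, Fluo-4 NW | dosing = compound delivered in addition one of three | read-out = B-scored fluorescence response ratio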
MrgX1 antagonist: antagonists of human MrgX1 receptor, primary screen, HEK293 cells, Fluo-4 calcium flux; Mas-related G-protein coupled receptor member X1 (Homo sapiens), Q96LB2; BAM8-22 antagonism; active compounds read low; B-score at 10 µM; hit rate 1.3% among 310,000;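 active means calcium-response B-score plate-corrected more than 3 library SD below zero, starting fluorescence within 5 deviations, no agonist response on first addition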;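 further: peak minus trough fluorescence over baseline after final BAM8-22 challenge near maximal dose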
RGS4 block: RGS4 inhibitors, primary screen, cell-based, HEK293 M3R inducible RGS4, calcium flux; Regulator of G-protein signaling 4 (Homo sapiens), P49798; Fluo-4 calcium flux; active compounds read high; triggered by carbachol at its EC20; B-score at 10 µM; hit rate 0.45% among 310,000; AID 463165, 2010;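 active means B-score, a plate-corrected calcium signal, over three deviations above library mean, with baseline fluorescence within five deviations of library mean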;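 further: RGS4 expression induced by doxycycline in cells with stable M3 receptor; B-score is computed from the integrated fluorescence ratio over baseline after carbachol; higher B-score means a larger calcium signal and so more RGS4 inhibition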
Target sequence (P49798 whole entry, looked up): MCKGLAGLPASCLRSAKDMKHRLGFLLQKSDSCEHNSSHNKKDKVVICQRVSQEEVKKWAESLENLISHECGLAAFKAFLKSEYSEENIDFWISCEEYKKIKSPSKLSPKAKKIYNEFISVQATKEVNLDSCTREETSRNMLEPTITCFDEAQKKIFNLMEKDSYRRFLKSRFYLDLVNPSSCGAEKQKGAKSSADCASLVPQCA
RGS4 act: RGS4 potentiators or activators, primary screen, cell-based, HEK293 M3R inducible RGS4, calcium flux; carbachol calcium flux Fluo4; active compounds read low; B-score at 10 µM; hit rate 0.92% among 310,000; AID 463111, 2010;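 active means B-score of the integrated calcium signal more than 4 SD below the library mean, with starting fluorescence not abnormally high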;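 further: negative B-score means reduced calcium response which marks RGS4 activation or potentiation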
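Material: M3R-expressing HEK293 line, RGS4 induced by doxycycline | Schedule: Overnight RGS4 induction, 30 min dye load 37 °C, 20 min compound RT | Measured by: Fluo4 fluorescence kinetic imaging of calcium | Read-out: Integrated calcium ratio converted to B score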
MrgX1 PAM conf: MrgX1 positive allosteric modulators, duplicate retest, confirmation, HEK293 cells, Fluo-4 calcium flux | shares compounds with MrgX1 allo act | Fluo-4 calcium fluorescence, FDSS | activation (ratio percentage), % at 10 µM | hit rate 13% among 1,200 | AID 602413, 2012;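 active means ratio at least 3 SD above the weak peptide control, stable starting fluorescence, no direct agonism earlier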;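 further: compound followed by low BAM8-22 agonist challenge near EC20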
HEK293 Ca flux: nonspecific calcium signal in parental HEK293, confirmation, counter-screen for MrgX1 antagonist project, parental HEK293 cells, Fluo-4 calcium flux. shares compounds with MrgX1 antagonist. Fluo-4 calcium fluorescence, FDSS. fluorescence ratio F(max-min)/F0 at 10 µM. hit rate 2% among 4,000. AID 624111, 2012;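 active means duplicate-averaged calcium fluorescence ratio at least three times the standard deviation of buffer wells, a nonspecific response in parental cells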
HEK293 Ca counter: calcium response in parental HEK293 cells, primary screen, counter-screen for MrgX1 allosteric activator project, cell-based, Fluo-4 calcium flux, duplicate; shares compounds with MrgX1 antagonist; Fluo-4 fluorescence ratio; active compounds read high; fluorescence ratio F(max-min)/F0 at 10 µM; hit rate 0.4% among 4,000;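 active means calcium fluorescence ratio, averaged over duplicates, at least 3 SD of the buffer-well ratio, meaning a nonspecific response in receptor-free cells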;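 further: untransfected parental HEK293 lacking MrgX1 used as counterscreen for MrgX1 allosteric activators; fluorescence change taken during the second addition on a kinetic imager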
HEK293 Ca cntr2: calcium response in parental HEK293 cells, primary screen, counter-screen for MrgX1 agonist project, cell-based, Fluo-4 calcium flux, duplicate, agonist mode. Fluo-4 calcium fluorescence (FDSS); active compounds read high. fluorescence ratio F(max-min)/F0 at 10 µM. hit rate 8.7% among 4,000. shares compounds with MrgX1 antagonist;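 active means calcium fluorescence ratio at least three times the spread of buffer wells, meaning a non-specific response in parental cells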
The depositor's hits bear a star; i = inactive; · = not tested or not shown. This is a sample that favours compounds with a hit; in the whole collection about 3.5% have one here.

SMILES | MrgX1 allo act | MrgX1 agonist | MrgX1 antagonist | RGS4 block | RGS4 act | MrgX1 PAM conf | HEK293 Ca flux | HEK293 Ca counter | HEK293 Ca cntr2
CCOC(=O)C1C(=O)NC(SCC(N)=O)=C(C#N)C1c1ccccc1OCC (stereo not given) | i | i | i | i | i | · | · | · | ·
COC(=O)c1cc(S(=O)(=O)N2CCN(c3cccc(Cl)c3)CC2)c[nH]1 | i | i | i | i | i | · | · | · | ·
COc1ccc(Oc2nc(C)nc3c2oc2ccccc23)cc1 | 14.1* | i | i | i | i | 26.7%* | i | i | i
Cc1ccc2nc(NCCCO)nc(-c3ccccc3)c2c1 | 10.8* | i | i | i | i | i | i | i | i
CCOC(=O)c1sc(NC(=O)c2ccccc2C(=O)O)c(C(=O)OCC)c1C | 13.1* | i | i | i | i | i | i | i | i
COc1cc(/C=C2\SC(=S)N(NC(=O)c3ccccc3OC)C2=O)ccc1O | i | i | i | i | i | · | · | · | ·
C=C(C)COc1ccc(-c2[nH]ncc2-c2ccc(Br)cc2)c(O)c1 | 18.6* | i | i | i | i | 10.2%* | i | i | i
COc1ccccc1NC(=O)c1ccccc1NS(C)(=O)=O | 10.9* | i | i | i | i | i | i | i | i
COc1cccc(NC(=O)COc2ccc(N3CC(C(=O)NCC(C)C)CC3=O)cc2)c1 (stereo not given) | i | i | i | i | i | · | · | · | ·
O=C1/C(=C\c2ccc(C(F)(F)F)cc2)CSc2sccc21 | i | i | i | i | i | · | · | · | ·
Cc1ccn2c(Nc3ccccc3C)c(-c3ccccn3)nc2c1 | 9.14* | i | i | i | i | i | i | i | i
CCOC(=O)N1CCN(C(=S)Nc2cc(S(=O)(=O)N3CCOCC3)ccc2Cl)CC1 | 9.23* | i | i | i | i | i | i | i | i
COc1ccccc1NC(=O)NCCN1CCCCC1 | i | i | i | i | i | · | · | · | ·
Clc1ccccc1Nc1nnc(-c2ccncc2)s1 | 9.6* | i | i | i | i | i | i | i | i
COn1c(SC2CCCCC2)nc2ccccc2c1=O | 29.1* | i | i | i | i | 49.0%* | i | i | i
O=c1c2ccccc2c2ccccc2c(=O)n1CC1CCCO1 (stereo not given) | 9.19* | i | i | i | i | i | i | i | i
O=C1CC(c2ccco2)CC(O)=C1C=Nc1cc(Cl)ccc1O (stereo not given) | 10.1* | i | i | i | i | 41.2%* | i | i | i
c1ccc(Sc2ncnc3ccccc23)cc1 | 18* | i | i | i | i | 27.9%* | i | i | i
O=C(NNC(=S)NC(=O)c1ccccc1[N+](=O)[O-])c1ccccc1[N+](=O)[O-] | i | i | i | i | i | · | · | · | ·
O=C(COC(=O)c1ccc(NS(=O)(=O)c2ccc(Br)s2)cc1)NC1CCCC1 | 18.8* | i | i | i | i | i | i | i | i
Cc1ccc(C2(CC(=O)O)CCOC(C)(C)C2)cc1 (stereo not given) | i | i | i | i | i | · | · | · | ·
CCOC(=O)c1c(-c2cccs2)csc1NC(=O)C(C)(C)C | 12.1* | i | i | i | i | i | i | i | i
O=C(NS(=O)(=O)Oc1cccc(Cl)c1Cl)OC[C@@H]1CCCN2CCCCC12 (stereo not given in full) | i | i | i | i | i | · | · | · | ·
c1ccc(Oc2cc(-n3cncn3)ncn2)cc1 | i | i | i | i | i | · | · | · | ·
Cc1cc(F)ccc1NC(=O)c1cnccn1 | 10.5* | i | i | i | i | i | i | i | i
SMILES | MrgX1 allo act | MrgX1 agonist | MrgX1 antagonist | RGS4 block | RGS4 act | MrgX1 PAM conf | HEK293 Ca flux | HEK293 Ca counter | HEK293 Ca cntr2
COc1ccc(-c2cc(C(=O)NCC(c3ccco3)N(C)C)c3ccccc3n2)cc1OC (stereo not given) | i | i | i | i | i | · | · | · | ·
Cc1ccc(-c2ccc(C(=O)NCCCNC(=O)c3cnccn3)o2)cc1Cl | 18.3* | i | i | i | i | 13.5%* | i | i | i
CCOc1ccc(NC(=O)CSc2ccc3nnc(-c4ccccn4)n3n2)cc1 | i | i | i | i | i | · | · | · | ·
COc1ccccc1NC(=S)N(Cc1ccccc1)Cc1ccccn1 | 6.58* | i | i | i | i | i | i | i | i
Cc1cc(C)nc(N/C(=N\S(=O)(=O)Cc2ccccc2)Nc2ccc(F)c(Cl)c2)n1 | i | i | i | i | i | · | · | · | ·
COc1ccc(-c2nc(NC(=O)c3n[nH]c(=O)c4ccccc34)sc2C)cc1 | i | i | i | i | i | · | · | · | ·
CCN(CC)CCNC(=O)c1cc2cc(Br)ccc2s1 | i | i | i | i | i | · | · | · | ·
Fc1ccc(-c2cc(C(F)(F)F)nc(-n3cncn3)n2)cc1 | i | i | i | i | i | · | · | · | ·
Cc1ccc(C(=O)c2cn[nH]c2-c2cc(Cl)ccc2O)cc1 | 10.8* | i | i | i | i | i | i | i | i
CCOC(=O)c1ccccc1NC(=O)CN(c1ccc(OCC)cc1)S(C)(=O)=O | · | · | · | i | i | · | · | · | ·
COc1ccc(CNC(=O)CCN2C(=O)c3ccncc3C2=O)cc1OC | 26.7* | i | i | i | i | 13.2%* | i | i | i
CC/C(=N\NC(N)=O)c1ccc(OC(F)F)cc1 | i | i | i | i | i | · | · | · | ·
